Measurements from ChEMBL document CHEMBL4033643, “Synthesis and in vitro antitumour activity of crassalactone D, its stereoisomers and novel cinnamic ester derivatives” (Eur J Med Chem, 2017).
Activity calls are given as the source filed them. The rule behind the calls is not given here.

What was measured:
K562 [1] = experiment: Induction of apoptosis in human K562 cells assessed as increase in caspase 3 expression level by Western blot analysis; type: functional, cell-based
Method in brief: (§1)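 Western blot of treated K562 cells for Bcl-2, Bax, activated caspase 3 and cleaved PARP (85 kDa fragment). Blots developed by ECL, with band expression quantified by densitometry against an untreated control sample.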

MRC5 = experiment: Cytotoxicity against human MRC5 cells assessed as reduction in cell viability after 72 hrs by MTT assay; type: cell-based; conditions: MRC5, 72 h
K562 [2] = experiment: Cytotoxicity against human K562 cells assessed as reduction in cell viability after 72 hrs by MTT assay; type: functional, cell-based; conditions: K562, 72 h
K562 [3] = experiment: Induction of apoptosis in human K562 cells assessed as increase in cleaved PARP expression level by Western blot analysis; type: functional, cell-based; method in brief: as §1
K562 [4] = experiment: Induction of apoptosis in human K562 cells assessed as specific necrosis by Annexin V-FITC/propidium iodide staining based flow cytometry; type: functional; parameters: concentration or dose not given beside the values
HL-60 = experiment: Cytotoxicity against human HL60 cells assessed as reduction in cell viability after 72 hrs by MTT assay; type: functional, cell-based; conditions: HL-60, 72 h
HeLa = experiment: Cytotoxicity against human HeLa cells assessed as reduction in cell viability after 72 hrs by MTT assay; type: functional, cell-based
Jurkat = experiment: Cytotoxicity against human Jurkat cells assessed as reduction in cell viability after 72 hrs by MTT assay; type: functional, cell-based
K562 [5] = experiment: Cell cycle arrest in human K562 cells assessed as total cell levels at G2/M phase at IC50 after 72 hrs by propidium iodide staining based flow cytometry (reference value: 14.31%); type: functional
K562 [6] = experiment: Cell cycle arrest in human K562 cells assessed as accumulation at S phase at IC50 after 72 hrs by propidium iodide staining based flow cytometry (reference value: 41.03%); type: functional
K562 [7] = experiment: Cell cycle arrest in human K562 cells assessed as accumulation at G0/G1 phase at IC50 after 72 hrs by propidium iodide staining based flow cytometry (reference value: 38.48%); type: functional
K562 [8] = experiment: Induction of apoptosis in human K562 cells assessed as gated necrotic cells by Annexin V-FITC/propidium iodide staining based flow cytometry (reference value: 0.24%); type: functional
K562 [9] = experiment: Induction of apoptosis in human K562 cells assessed as increase in Bax expression level by Western blot analysis; type: functional, cell-based; method in brief: as §1
K562 [10] = experiment: Induction of apoptosis in human K562 cells assessed as total late apoptotic cells by Annexin V-FITC/propidium iodide staining based flow cytometry (reference value: 0.77%); type: functional
K562 [11] = experiment: Induction of apoptosis in human K562 cells assessed as gated late apoptotic cells by Annexin V-FITC/propidium iodide staining based flow cytometry (reference value: 0.88%); type: functional
K562 [12] = experiment: Induction of apoptosis in human K562 cells assessed as total early apoptotic cells by Annexin V-FITC/propidium iodide staining based flow cytometry (reference value: 3.07%); type: functional
K562 [13] = experiment: Induction of apoptosis in human K562 cells assessed as total viable cells by Annexin V-FITC/propidium iodide staining based flow cytometry (reference value: 92.45%); type: functional
K562 [14] = experiment: Induction of apoptosis in human K562 cells assessed as decrease in Bcl-2 expression level by Western blot analysis; type: functional, cell-based; method in brief: as §1
K562 [15] = experiment: Induction of apoptosis in human K562 cells assessed as specific apoptosis by Annexin V-FITC/propidium iodide staining based flow cytometry; type: functional; parameters: concentration or dose not given beside the values
K562 [16] = experiment: Induction of apoptosis in human K562 cells assessed as total necrotic cells by Annexin V-FITC/propidium iodide staining based flow cytometry (reference value: 0.23%); type: functional
K562 [17] = experiment: Cell cycle arrest in human K562 cells assessed as accumulation at G2/M phase at IC50 after 72 hrs by propidium iodide staining based flow cytometry (reference value: 19.01%); type: functional
K562 [18] = experiment: Cell cycle arrest in human K562 cells assessed as total cell levels at M4 phase at IC50 after 72 hrs by propidium iodide staining based flow cytometry (reference value: 0.50%); type: functional
K562 [19] = experiment: Cell cycle arrest in human K562 cells assessed as total cell levels at S phase at IC50 after 72 hrs by propidium iodide staining based flow cytometry (reference value: 36.49%); type: functional
MCF7 = experiment: Cytotoxicity against human MCF7 cells assessed as reduction in cell viability after 72 hrs by MTT assay; type: functional, cell-based; conditions: MCF7, 72 h
K562 [20] = experiment: Cell cycle arrest in human K562 cells assessed as accumulation at sub G1 phase at IC50 after 72 hrs by propidium iodide staining based flow cytometry (reference value: 1.48%); type: functional
A549 = experiment: Cytotoxicity against human A549 cells assessed as reduction in cell viability after 72 hrs by MTT assay; type: functional, cell-based; conditions: A549, 72 h
Raji = experiment: Cytotoxicity against human Raji cells assessed as reduction in cell viability after 72 hrs by MTT assay; type: functional, cell-based
K562 [21] = experiment: Induction of apoptosis in human K562 cells assessed as gated viable cells by Annexin V-FITC/propidium iodide staining based flow cytometry (reference value: 95.78%); type: functional
K562 [22] = experiment: Cell cycle arrest in human K562 cells assessed as total cell levels at G0/G1 phase at IC50 after 72 hrs by propidium iodide staining based flow cytometry (reference value: 39.97%); type: functional
MDA-MB-231 = experiment: Cytotoxicity against human MDA-MB-231 cells assessed as reduction in cell viability after 72 hrs by MTT assay; type: functional, cell-based; conditions: MDA-MB-231, 72 h
K562 [23] = experiment: Induction of apoptosis in human K562 cells assessed as gated early apoptotic cells by Annexin V-FITC/propidium iodide staining based flow cytometry (reference value: 3.18%); type: functional
K562 [24] = experiment: Potency index, ratio of doxorubicin IC50 to compound IC50 for human K562 cells; type: functional

SMILES	Activity (K562 [1])	IC50 (MRC5) [µM]	IC50 (K562 [2]) [µM]	Activity (K562 [3])	Activity (K562 [4]) [%]	IC50 (HL-60) [µM]	IC50 (HeLa) [µM]	IC50 (Jurkat) [µM]	Activity (K562 [5]) [%]	Activity (K562 [6]) [%]	Activity (K562 [7]) [%]	Activity (K562 [8]) [%]	Activity (K562 [9])	Activity (K562 [10]) [%]	Activity (K562 [11]) [%]	Activity (K562 [12]) [%]	Activity (K562 [13]) [%]	Activity (K562 [14])	Activity (K562 [15]) [%]	Activity (K562 [16]) [%]	further results
O=C1C=C[C@]2(C[C@H](OC(=O)/C=C/c3ccccc3)[C@H](c3ccccc3)O2)O1	inactive	> 100	4.62	inactive	1.97	3.41	14.5	5.63	29.57	38.09	21.01	2.09	Active	12.17	15.25	53.67	12.29	Active	81.79	1.67	Activity (K562 [17]): 35.21%; Activity (K562 [18]): 4.73%; Activity (K562 [19]): 31.69%; IC50 (MCF7): 5.34 µM; Activity (K562 [20]): 5.69%; IC50 (A549): 1.02 µM; IC50 (Raji): 9.68 µM; Activity (K562 [21]): 15.4%; Activity (K562 [22]): 17.87%; IC50 (MDA-MB-231): 5.23 µM; Activity (K562 [23]): 67.26%
COc1ccc(/C=C/C(=O)O[C@H]2C[C@@]3(C=CC(=O)O3)O[C@H]2c2ccccc2)cc1	Active	> 100	1.02	Active	1.6	2.25	9.94	2.54	18.76	29.4	47.26	2.44	inactive	0.28	0.29	1.36	91.77	Active	2.36	2.34	Activity (K562 [17]): 20.11%; Activity (K562 [18]): 2.89%; Activity (K562 [19]): 26.32%; IC50 (MCF7): 3.25 µM; Activity (K562 [20]): 3.23%; IC50 (A549): 0.45 µM; IC50 (Raji): 3.05 µM; Activity (K562 [21]): 95.84%; Activity (K562 [22]): 42.31%; IC50 (MDA-MB-231): 2.69 µM; Activity (K562 [23]): 1.42%
O=C1C=C[C@@]2(C[C@H](OC(=O)/C=C/c3ccc([N+](=O)[O-])cc3)[C@H](c3ccccc3)O2)O1	Active	> 100	2.22	Active	1.76	4.36	24.8	4.03	6.42	22.7	30.15	2.29	inactive	0.73	1.62	31.35	11.93	Active	70.03	1.03	Activity (K562 [17]): 7.07%; Activity (K562 [18]): 33.19%; Activity (K562 [19]): 18.76%; IC50 (MCF7): 4.31 µM; Activity (K562 [20]): 40.08%; IC50 (A549): 0.85 µM; IC50 (Raji): 1.64 µM; Activity (K562 [21]): 26.49%; Activity (K562 [22]): 24.92%; IC50 (MDA-MB-231): 1.25 µM; Activity (K562 [23]): 69.6%
O=C1C=C[C@@]2(C[C@H](OC(=O)/C=C/c3ccccc3)[C@H](c3ccccc3)O2)O1	Active	> 100	4.65	Active	28.29	9.65	58.5	1.02	12.13	42.16	27.11	8.36	inactive	8.34	10.47	39.85	24.8	Active	6.76	6.66	Activity (K562 [17]): 18.24%; Activity (K562 [18]): 8.27%; Activity (K562 [19]): 27.97%; IC50 (MCF7): 11.4 µM; Activity (K562 [20]): 12.49%; IC50 (A549): 0.25 µM; IC50 (Raji): 2.28 µM; Activity (K562 [21]): 31.14%; Activity (K562 [22]): 18.23%; IC50 (MDA-MB-231): 3.64 µM; Activity (K562 [23]): 50.03%
O=C1C=C[C@]2(C[C@H](O)[C@@H](c3ccccc3)O2)O1	Active	> 100	0.12	Active	1.08	1.06	0.34	0.21	5.47	59.02	32.52	5.02	inactive	4.05	16.8	2.14	16.71	Active	22.6	1.21	Ratio IC50 (K562 [24]): 2; Activity (K562 [17]): 6.86%; Activity (K562 [18]): 1.26%; Activity (K562 [19]): 47.93%; IC50 (MCF7): 11.6 µM; Activity (K562 [20]): 1.6%; IC50 (A549): 29 µM; IC50 (Raji): 2.34 µM; Activity (K562 [21]): 69.31%; Activity (K562 [22]): 25.97%; IC50 (MDA-MB-231): 1.89 µM; Activity (K562 [23]): 8.88%
